{
  "source": "ChEMBL document CHEMBL3817843",
  "about": "“Understanding Oxadiazolothiazinone Biological Properties: Negative Inotropic Activity versus Cytochrome P450-Mediated Metabolism” (J Med Chem, 2016)",
  "key": {"Aorta [1]": {"test_system": "Aorta", "assay": "Inhibition of verapamil-induced vasorelaxant activity in potassium depolarized guinea pig aorta assessed as relaxation of calcium-induced contraction at 10^-8 M preincubated for 30 mins followed by verapamil addition", "type": "functional, tissue-based", "settings": "Cavia porcellus"}, "Liver microsome": {"test_system": "Liver microsome", "assay": "Stability in human liver microsomes at 1 uM after 2 to 60 mins by LC-MS analysis in absence of NADPH"}, "Cytochrome P450 1A2": {"biological_target": "T1, Cytochrome P450 1A2 (Homo sapiens, UniProt P05177)", "T1 sequence (P05177 whole entry)": "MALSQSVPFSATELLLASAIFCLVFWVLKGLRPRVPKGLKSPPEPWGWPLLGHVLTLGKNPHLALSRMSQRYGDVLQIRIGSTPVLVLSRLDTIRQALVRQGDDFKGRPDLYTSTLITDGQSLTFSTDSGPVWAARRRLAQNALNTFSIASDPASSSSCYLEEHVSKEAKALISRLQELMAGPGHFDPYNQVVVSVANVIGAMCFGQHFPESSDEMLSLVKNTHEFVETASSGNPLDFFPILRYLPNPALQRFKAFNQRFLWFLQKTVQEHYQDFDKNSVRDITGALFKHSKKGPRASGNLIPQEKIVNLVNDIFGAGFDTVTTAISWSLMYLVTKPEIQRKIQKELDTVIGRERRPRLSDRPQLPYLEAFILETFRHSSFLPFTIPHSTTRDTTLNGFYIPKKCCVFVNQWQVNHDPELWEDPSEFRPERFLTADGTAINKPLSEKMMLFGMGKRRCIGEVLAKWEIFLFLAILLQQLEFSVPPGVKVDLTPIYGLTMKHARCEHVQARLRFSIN", "assay": "Inhibition of CYP1A2 in human liver microsomes using phenacetin as substrate after 30 mins by LC-MS analysis"}, "Left cardiac atrium [2]": {"test_system": "Left cardiac atrium", "assay": "Negative inotropic activity in potassium depolarized guinea pig left atrium assessed as reduction in developed tension at 10^-8 M preincubated for 30 mins followed by 5 uM diltiazem addition", "type": "functional, Cavia porcellus", "parameters": "scale not given: the % may be the effect or the level left"}, "Left cardiac atrium [3]": {"test_system": "Left cardiac atrium", "assay": "Potentiation of diltiazem-induced negative inotropic activity in potassium depolarized guinea pig left atrium assessed as reduction in developed tension at 10^-8 M preincubated for 30 mins followed by diltiazem addition", "type": "functional", "settings": "Cavia porcellus", "summary_of_the_method": "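Guinea pig left atria driven at 1 Hz. Pretreated with compound at 0.01 μM, added 30 min before diltiazem, verapamil or nifedipine. Blocker concentration−response curves analysed by probit (Litchfield and Wilcoxon), n = 6−7. Data given as mean ±, Student's t test.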"}, "[4]": {"assay": "Half life in human liver microsomes assessed as CYP-mediated compound degradation at 1 uM by LC-MS analysis"}, "Cytochrome P450 3A4 [5]": {"biological_target": "T2, Cytochrome P450 3A4 (Homo sapiens, UniProt P08684)", "T2 sequence (P08684 whole entry)": "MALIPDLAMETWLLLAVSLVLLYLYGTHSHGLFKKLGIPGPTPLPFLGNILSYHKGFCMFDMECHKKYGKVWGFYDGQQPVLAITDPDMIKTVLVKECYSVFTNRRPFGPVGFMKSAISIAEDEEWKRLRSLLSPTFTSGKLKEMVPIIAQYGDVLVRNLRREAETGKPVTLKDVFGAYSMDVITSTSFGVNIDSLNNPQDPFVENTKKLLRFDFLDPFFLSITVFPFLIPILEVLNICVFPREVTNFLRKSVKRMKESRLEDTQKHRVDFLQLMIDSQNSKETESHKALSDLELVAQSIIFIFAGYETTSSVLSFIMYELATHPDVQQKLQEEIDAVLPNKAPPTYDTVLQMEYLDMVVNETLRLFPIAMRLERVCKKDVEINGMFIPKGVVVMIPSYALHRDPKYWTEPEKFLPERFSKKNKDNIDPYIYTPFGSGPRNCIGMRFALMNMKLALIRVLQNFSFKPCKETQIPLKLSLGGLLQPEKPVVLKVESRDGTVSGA", "assay": "Inhibition of CYP3A4 in human liver microsomes using testosterone as substrate after 5 mins by LC-MS analysis"}, "Cytochrome P450 3A4 [6]": {"biological_target": "T2, Cytochrome P450 3A4", "assay": "Inhibition of CYP3A4 in human liver microsomes using midazolam as substrate after 4 mins by LC-MS analysis"}, "Aorta [7]": {"test_system": "Aorta", "assay": "Vasorelaxant activity in potassium depolarized guinea pig aorta assessed as inhibition of calcium-induced contraction at 10^-6 M preincubated for 30 mins followed by 0.5 uM nifedipine addition", "type": "functional, Cavia porcellus", "parameters": "scale not given: the % may be the effect or the level left", "summary_of_the_method": "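K+-depolarized (80 mM) guinea pig aortic strips contracted with calcium. Compound at 1 μM added 30 min before diltiazem, verapamil or nifedipine. Response expressed as percent change from control. Data given as mean ±, Student's t test.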"}},
  "note": "Calls of active or inactive are those of the source. The rule behind the calls is not given here.",
  "data": [
    {"smiles": "CCOC1(c2ccc(Br)cc2)SC=C(C)n2c1noc2=O", "note": "(centres undefined)", "values": [
      {"measurement": "inhibition", "setting": "Aorta [1]", "value": "Active"},
      {"measurement": "Stability", "setting": "Liver microsome", "value": "Stable"},
      {"measurement": "IC50", "setting": "Cytochrome P450 1A2", "value": 2.9, "unit": "µM"},
      {"measurement": "Activity", "setting": "Left cardiac atrium [2]", "value": 92, "unit": "%"},
      {"measurement": "Activity", "setting": "Left cardiac atrium [3]", "value": "Active"},
      {"measurement": "half-life at 1 µM", "setting": "[4]", "value": 53, "unit": "min"},
      {"measurement": "IC50", "setting": "Cytochrome P450 3A4 [5]", "value": 19.2, "unit": "µM"},
      {"measurement": "IC50", "setting": "Cytochrome P450 3A4 [6]", "value": "> 20", "unit": "µM"},
      {"measurement": "Activity", "setting": "Aorta [7]", "value": 11, "unit": "%"}
    ]}
  ]
}
